This is an account of results in ChEMBL document CHEMBL1138454, “Synthesis and SAR of tolylamine 5-HT6 antagonists” (Bioorg Med Chem Lett, 2009).

For orientation: clearance means the volume of plasma or blood freed of the substance per unit of time. A lower clearance goes with inefficient removal. The term Kb denotes the equilibrium dissociation constant of an antagonist, usually derived from a functional assay. As a reminder, the IC50 is the concentration at which inhibition is half-maximal. A higher IC50 goes with a need for much substance. In general, half-life refers to the time needed for the level to fall by half in the phase considered. As a reminder, the Kp is the ratio of the level in a tissue or fluid to that in plasma or blood. For orientation: bioavailability means the share of a dose that reaches the circulation, judged against a reference dose that is usually intravenous.

Series [1] is described as follows: Clearance in rat. Format: ADME, organism-based. Particulars: in vivo.
Series [2] has as its target 5-hydroxytryptamine receptor 6 (Rattus norvegicus) (UniProt P31388). Description: Antagonist activity at rat recombinant 5HT6 receptor assessed as inhibition of 5-HT-stimulated cAMP level by ELISA. The class given is functional. The gist of the method: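 Cells expressing recombinant rat 5-HT6 receptor were stimulated with 5-HT. Inhibition of the 5-HT-stimulated cAMP accumulation was read by ELISA and expressed as a Kb.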

In series [3] the target is T1, 5-hydroxytryptamine receptor 2C (Homo sapiens, UniProt P28335).
T1 sequence (P28335 whole entry): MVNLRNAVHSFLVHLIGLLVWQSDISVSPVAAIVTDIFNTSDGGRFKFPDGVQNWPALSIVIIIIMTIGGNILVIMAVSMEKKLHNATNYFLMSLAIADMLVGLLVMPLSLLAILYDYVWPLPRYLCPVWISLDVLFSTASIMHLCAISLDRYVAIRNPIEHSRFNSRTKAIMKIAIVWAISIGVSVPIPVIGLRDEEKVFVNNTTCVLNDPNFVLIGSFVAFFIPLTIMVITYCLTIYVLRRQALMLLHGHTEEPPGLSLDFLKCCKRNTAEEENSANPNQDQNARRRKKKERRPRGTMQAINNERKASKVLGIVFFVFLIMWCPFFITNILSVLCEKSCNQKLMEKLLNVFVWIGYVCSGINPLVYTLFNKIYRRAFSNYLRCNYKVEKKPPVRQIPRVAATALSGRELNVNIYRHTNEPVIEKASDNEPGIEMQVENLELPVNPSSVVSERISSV
Description: Binding affinity to 5HT2C receptor.

Series [4] is described as follows: Half life in po dosed rat plasma. The class given is ADME, organism-based. A digest of the protocol: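 Rat pharmacokinetics; plasma half-life derived from the PO dosing arm.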
In series [5] the test system is Rattus norvegicus. The experiment in a line: Reversal of natural forgetting activity in rat assessed as novel object recognition at 3 mg/kg, ip after 24 hrs. Format: functional, organism-based. On the set-up: dose 3 mg/kg.
Series [6] has as its target T2, 5-hydroxytryptamine receptor 1A (Homo sapiens, UniProt P08908).
T2 sequence (P08908 whole entry): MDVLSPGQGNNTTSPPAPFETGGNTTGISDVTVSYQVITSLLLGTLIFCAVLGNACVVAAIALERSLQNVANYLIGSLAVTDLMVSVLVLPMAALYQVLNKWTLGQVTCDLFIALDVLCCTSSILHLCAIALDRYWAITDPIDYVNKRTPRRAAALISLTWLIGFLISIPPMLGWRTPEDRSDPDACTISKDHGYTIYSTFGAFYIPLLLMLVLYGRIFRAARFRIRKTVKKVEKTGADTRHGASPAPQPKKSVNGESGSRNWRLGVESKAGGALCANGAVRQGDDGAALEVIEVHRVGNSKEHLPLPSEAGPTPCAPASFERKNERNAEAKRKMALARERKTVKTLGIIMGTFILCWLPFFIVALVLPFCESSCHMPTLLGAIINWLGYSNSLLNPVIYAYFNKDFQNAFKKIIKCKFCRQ
The experiment in a line: Binding affinity to 5HT1A receptor.

Series [7] has as its target 5-hydroxytryptamine receptor 6 (Rattus norvegicus) (UniProt P31388). Description: Agonist activity at rat recombinant 5HT6 receptor assessed as increase in 5-HT-stimulated cAMP level at 10 uM by ELISA. The class given is functional. The gist of the method: (§1)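 cAMP accumulation measured by ELISA in cells expressing recombinant rat 5-HT6 receptor. Compound tested alone, without 5-HT, at 1, 3 and 10 µM to look for stimulation. 5-HT used as the stimulating reference.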

Series [8] is described as follows: Ratio of drug level in rat brain to plasma. Particulars: brain and plasma.
The subject of series [9] is Rattus norvegicus. Description: Reversal of natural forgetting activity in rat assessed as novel object recognition at 10 mg/kg, ip after 24 hrs. Also on record: dose 10 mg/kg. Format: functional, organism-based.
Series [10] in a line: Bioavailability in rat. The class given is ADME, organism-based. Particulars: in vivo.
Series [11] relates to Rattus norvegicus. Description: Reversal of natural forgetting activity in rat assessed as familiar object recognition at 3 mg/kg, ip after 24 hrs. Format: functional, organism-based. On the set-up: dose 3 mg/kg.
In series [12] the target is 5-hydroxytryptamine receptor 2A (Homo sapiens, UniProt P28223). The experiment in a line: Binding affinity to 5HT2A receptor.
Sequence of 5-hydroxytryptamine receptor 2A (P28223 whole entry): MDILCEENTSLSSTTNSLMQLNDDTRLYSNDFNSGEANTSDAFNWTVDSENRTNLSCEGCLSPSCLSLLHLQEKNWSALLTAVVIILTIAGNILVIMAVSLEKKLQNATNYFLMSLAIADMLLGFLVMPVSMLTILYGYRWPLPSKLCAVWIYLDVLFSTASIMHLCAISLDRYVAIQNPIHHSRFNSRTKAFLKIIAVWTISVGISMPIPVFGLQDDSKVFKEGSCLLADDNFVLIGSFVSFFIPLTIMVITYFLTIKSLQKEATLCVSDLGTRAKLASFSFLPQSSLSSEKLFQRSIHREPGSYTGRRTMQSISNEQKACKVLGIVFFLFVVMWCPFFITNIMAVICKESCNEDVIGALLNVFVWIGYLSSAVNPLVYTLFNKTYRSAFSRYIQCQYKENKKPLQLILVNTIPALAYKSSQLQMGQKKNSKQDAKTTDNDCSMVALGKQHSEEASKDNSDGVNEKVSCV
For series [13], the target named is 5-hydroxytryptamine receptor 6 (Rattus norvegicus) (UniProt P31388). The experiment in a line: Agonist activity at rat recombinant 5HT6 receptor assessed as increase in 5-HT-stimulated cAMP level at 3 uM by ELISA. The class given is functional. The gist of the method:
as §1
Background: Cyclic AMP is a second messenger, typically raised through Gs and lowered through Gi signalling.

A short description of series [14]: Volume of distribution at steady state in rat. Format: ADME, organism-based. Particulars: in vivo, read-out: Vdss.
In series [15] the test system is Rattus norvegicus. Description: Reversal of natural forgetting activity in rat assessed as familiar object recognition at 10 mg/kg, ip after 24 hrs. The class given is functional, organism-based. On the set-up: dose 10 mg/kg.
The target in series [16] is 5-hydroxytryptamine receptor 6 (Rattus norvegicus) (UniProt P31388). The experiment in a line: Agonist activity at rat recombinant 5HT6 receptor assessed as increase in 5-HT-stimulated cAMP level at 1 uM by ELISA. Format: functional. The gist of the method:
as §1

Activity calls are given as the source filed them.

Sequence of 5-hydroxytryptamine receptor 6 (Rattus norvegicus) (P31388 whole entry): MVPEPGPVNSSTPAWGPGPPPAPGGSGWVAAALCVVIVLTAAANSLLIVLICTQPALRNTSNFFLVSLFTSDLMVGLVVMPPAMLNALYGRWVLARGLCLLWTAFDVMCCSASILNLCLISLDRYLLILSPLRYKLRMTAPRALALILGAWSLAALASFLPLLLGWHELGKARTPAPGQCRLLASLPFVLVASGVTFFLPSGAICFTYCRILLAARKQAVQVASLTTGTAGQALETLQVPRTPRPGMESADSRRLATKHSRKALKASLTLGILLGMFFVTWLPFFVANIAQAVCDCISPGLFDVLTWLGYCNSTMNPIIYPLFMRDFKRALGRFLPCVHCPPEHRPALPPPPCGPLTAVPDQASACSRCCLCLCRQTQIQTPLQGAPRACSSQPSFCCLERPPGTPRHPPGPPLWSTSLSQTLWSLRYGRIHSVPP

As for `Cc1c(O[C@@H](C)c2cccc(F)c2)cccc1C1CCNCC1`, the clearance in series [1] amounted to 66 mL/min/kg. For the same molecule, in [2], the Kb is 153 nM. For the same molecule, the IC50 in [3], in series [6] and in [12] was more than 1000 nM in each case. The molecule also showed a half-life in series [4] of 354 min. Besides, the result with Rattus norvegicus [5], in the series on Rattus norvegicus [9], in the series on Rattus norvegicus [11] and with Rattus norvegicus [15] was Active. The outcome in [7], in series [13] and in [16] was inactive. Further, in [8], the Kp was 23. In [10], this molecule yielded a bioavailability of 90%. The Vd in series [14] was 12 L/kg.
